# Published values pooled from the literature.
SMILES,tested on,assay,test system,conditions,measurement,result
C[C@]12CC[C@H](O)CC1=CC[C@@H]1[C@@H]2CC[C@]2(C)C(n3cnc4ccccc43)=CC[C@@H]12.Cl,,,"mouse, plasma","oral, 10 mg/kg",AUC(0-t),26.1 ng·h/mL
CCCCCn1nc(C(=O)Nc2cccc3ccccc23)c2ccccc21,,metabolic stability,"Sprague-Dawley rat, liver microsomes","1 µM, pH 7.4",half-life,1.61 min
Nc1c2c(nc3c1C(c1ccc(Cl)c(Cl)c1)c1ccc(OCC(=O)c4ccccc4)cc1O3)CCCC2 (stereo not shown),SH-SY5Y,"cell growth or viability, MTT",,25 µM,viability,45.9%
Cc1cc(C)nc(Nc2ncc(C(=O)NCCc3c(C)[nH]c4ccccc34)cn2)c1,,chemical stability,simulated intestinal fluid,"10 µM, pH 6.8",half-life,197 min
CC[C@@H]1CN2CCc3c([nH]c4cccc(OC)c34)[C@H]2C[C@@H]1/C(=C\OC)C(=O)OC,mouse Hepatocyte,metabolic stability,hepatocytes,,half-life,11.2 min
Nc1c2c(nc3c1C(c1cccc([N+](=O)[O-])c1)c1ccc(OS(=O)(=O)c4ccc(F)cc4)cc1O3)CCCC2 (stereo not shown),SH-SY5Y,"cell growth or viability, MTT",,6.3 µM,viability,63.4%
CCCCNC(=O)Oc1ccc(OCc2ccccc2)cc1,,metabolic stability,"male Wistar rat, liver S9","1 µM, pH 7.4",half-life,7 min
Nc1c2c(nc3c1C(c1ccc(Cl)c(Cl)c1)c1ccc(OCC(=O)c4ccc(Cl)cc4)cc1O3)CCCC2 (stereo not shown),SH-SY5Y,"cell growth or viability, MTT",,6.3 µM,viability,71.6%
CCCCCCCCCCOc1cc2c(O)c(C(=O)OCC)cnc2cc1OCC,CHO,cell growth or viability,,72 h,IC50,> 100 µM
C[C@]12CC[C@H](n3ccnc3)CC1=CC[C@@H]1[C@@H]2CC[C@]2(C)C(n3cnc4ccccc43)=CC[C@@H]12.Cl.Cl,,,"male CD-1 mouse, plasma","intravenous, 1 mg/kg",AUC(0-t),1870 ng·h/mL
COc1cc2c(cc1NC(=O)c1ccc(C(C)(C)C#N)cc1)CCCCC2,NHDF,"cell growth or viability, ATP luminescence",,24 h,CC50,3.57 µM
COc1ccc(S(=O)(=O)Oc2ccc3c(c2)Oc2nc4c(c(N)c2C3c2cccc(OC)c2)CCCC4)cc1 (stereo not shown),SH-SY5Y,"cell growth or viability, MTT",,100 µM,viability,48.9%
CCC[C@@](N)(CO)CCc1ccc(OCCCCCC(C)C)cc1,"Cytochrome P450 2C9 (CYP2C9, Homo sapiens, UniProt P11712)","enzyme activity, inhibitor",,,IC50,> 50 µM
